Assay outcomes as filed in PubChem.
Cl transport mod: KCC2 (human) Cl- transport modulation. Q9H2X9. KCC2 cells, thallium flux FluoZin-2 fluorescence. B-score of Tl+ flux slope (higher = more flux/activation; lower = inhibition) at 10 µM. hit rate 2.2% among 190,000. AID 1456;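 active = thallium flux slope and its plate-corrected score both differing from the plate sample mean at a set confidence after two filtering rounds, in either direction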;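 also: slope of fluorescence scaled to starting intensity during 10 to 20 s after thallium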
KCNQ1 act: human KCNQ1 channel potentiation or activation; P51787; CHO-K1 KCNQ1, thallium flux FluxOR fluorescence; active compounds read high; B-score at 10 µM; hit rate 0.35% among 310,000; AID 2648;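 active = fluorescence ratio B-score, a plate-corrected score, at least three library SD, with initial intensity B-score within 5 SD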
Target sequence (P51787 whole entry, looked up): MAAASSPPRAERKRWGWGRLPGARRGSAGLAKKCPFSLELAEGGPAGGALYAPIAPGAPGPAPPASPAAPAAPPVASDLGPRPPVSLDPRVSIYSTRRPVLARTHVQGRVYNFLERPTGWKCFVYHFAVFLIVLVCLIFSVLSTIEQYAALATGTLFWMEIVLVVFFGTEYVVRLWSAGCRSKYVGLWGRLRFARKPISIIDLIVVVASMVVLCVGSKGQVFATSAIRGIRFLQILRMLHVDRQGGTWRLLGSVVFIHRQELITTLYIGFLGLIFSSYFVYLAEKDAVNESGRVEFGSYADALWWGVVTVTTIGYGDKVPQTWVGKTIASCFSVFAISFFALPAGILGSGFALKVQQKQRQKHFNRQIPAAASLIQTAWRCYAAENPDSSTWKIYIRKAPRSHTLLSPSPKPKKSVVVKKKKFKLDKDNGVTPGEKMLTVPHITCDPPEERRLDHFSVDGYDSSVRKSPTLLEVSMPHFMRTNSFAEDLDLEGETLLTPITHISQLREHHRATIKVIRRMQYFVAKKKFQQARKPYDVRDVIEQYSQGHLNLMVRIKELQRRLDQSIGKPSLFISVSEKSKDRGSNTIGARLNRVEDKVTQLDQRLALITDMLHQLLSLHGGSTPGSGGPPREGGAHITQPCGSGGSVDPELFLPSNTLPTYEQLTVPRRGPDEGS
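Test system: CHO-K1 cells stably expressing KCNQ1 / Medium: assay buffer / Also added: depolarizing K+/Tl+ stimulus, K2SO4 and Tl2SO4 each 12.5 mM in 5x stock / Incubation: 90 min dye loading and 20 min compound exposure, both at room temperature / Signal: thallium influx via FluxOR fluorescence, kinetic imaging / Evaluation: B score of baseline-normalized fluorescence ratio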
SUMO Mot1 rescue: blocks SUMOylation pathway, rescuing yeast Mot1-301 growth | AID 2716 | growth rescue, % at 18.8 µM | hit rate 1% among 320,000 | S. cerevisiae Mot1-301 growth rescue, ATP luminescence, 38.5C; percent above DMSO median, 100 means doubled;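 active = every valid replicate shows activation above 250% relative to neutral control wells; inactive = the rest, any valid replicate at or below 250%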;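 also: OY570 slx delta 5 strain wells were the positive control but not used for scaling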
hERG protect: compounds protecting human hERG from proarrhythmic drug block | activation (rescue from dofetilide block), less the hit threshold, % at 10 µM | Q12809 | hit rate 0.51% among 310,000 | CHO-hERG, FluxOR thallium flux, dofetilide IC70 present;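 active = activation above the mean of controls blocked by dofetilide plus 5 SD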;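 also: thallium influx through hERG after potassium depolarization seen as dye fluorescence rise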
AI-2 QS modul: modulates the Vibrio harveyi AI-2 quorum sensing system; Vibrio harveyi JMH597 AI-2 luminescence/OD600 ratio, 9 h; active compounds read low; strain lacks LuxN and CqsS sensors; 0 = neutral-control median; activity change, % at 7.5 µM; hit rate 0.4% among 300,000; AID 2094; in the data active = activity change below about -75%, passing the limit was not always enough; inconclusive = no clear call, values can overlap the other calls;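 also: luminescence divided by OD600 gain over 9 h not by final OD600 alone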
KCNQ1 block: blocks the human KCNQ1 potassium channel; hit rate 1.3% among 310,000; CHO-K1 KCNQ1, FluxOR thallium flux fluorescence; active compounds read high; B-score at 10 µM;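 active = compounds whose thallium flux B-score, printed positive for inhibition, exceeds three library SD while starting fluorescence stays within three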;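 also: channel opened by potassium depolarization with thallium stimulus after 20 min compound exposure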
KCC2 secondary: KCC2 (human) modulation, secondary assay. shares compounds with Cl transport mod. HEK293-KCC2, thallium flux, FluoZin2 fluorescence; active compounds read high. normalised thallium flux (F/F0 slope) at 10 µM. hit rate 15% among 3,700. AID 1713;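 active = thallium flux slope above the same plate's solvent-only control mean plus 3 SD; inconclusive = the two replicate wells disagree; inactive = no significant difference from solvent-only control wells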
KCC2 bumet counter: thallium flux persisting under bumetanide in KCC2 cells, counter-screen secondary assay; shares compounds with Cl transport mod; HEK293-KCC2 + bumetanide/ouabain, thallium flux FluoZin2; active compounds read high; normalized thallium flux at 10 µM; hit rate 49% among 3,700;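 active = thallium entry rate above the same plate's blocked-transporter control wells by more than 3 SD; inconclusive = the two repeat wells disagree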;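 also: raw slope of fluorescence over initial fluorescence between 10 and 20 s after thallium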
KCC2 sec2: confirmation of human KCC2 transport modulators. AID 1715. normalized thallium flux at 10 µM. HEK293-KCC2, thallium flux FluoZin2 fluorescence; actives lie on both sides; F/F0 rise rate, 10–20 s post-thallium. shares compounds with Cl transport mod. hit rate 23% among 3,700;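 active = thallium flux slope more than 3 SD above or below the plate's solvent-only control mean, mostly below; inconclusive = the two repeat wells disagreed; inactive = no significant shift from solvent-only controls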;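 also: raw slope with 0.1% DMSO as baseline and bumetanide as block control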
HEK counter1: parental HEK flux effect, counter-screen | thallium flux rate (normalised fluorescence) at 10 µM | HEK293 parental cells, thallium flux FluoZin2, ouabain; baseline-ratio fluorescence slope, 10–20 s after thallium | shares compounds with Cl transport mod | hit rate 46% among 3,700 | AID 1716;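 active = thallium flux rate significantly above the same plate's solvent-only control wells, beyond their mean plus 3 SD; inconclusive = the two replicate wells gave conflicting results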
KCC2 ouabain: modulates human KCC2 on retest with ouabain; raw Tl+ flux slope (below DMSO = inhibition, above = activation) at 10 µM; shares compounds with Cl transport mod; hit rate 48% among 3,700; HEK293-KCC2, thallium flux FluoZin2 fluorescence; bidirectional: low = inhibitor, high = activator;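 active = thallium flux slope beyond 3 SD from same-plate DMSO control mean in most replicates, usually higher, sometimes lower; inconclusive = repeat tests gave conflicting results; inactive = no significant difference from controls in most replicates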;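 also: slope of initial-normalized fluorescence between seconds 10 and 20 after thallium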
HEK293 Tl flux2: acts in parental HEK cells, second KCC2 counter-screen; thallium flux slope at 10 µM; HEK293 parental, thallium flux FluoZin-2 fluorescence slope; shares compounds with Cl transport mod; hit rate 33% among 3,700;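 active = thallium flux slope above the same plate's solvent-control mean plus 3 SD in both duplicate wells; inconclusive = duplicate wells that disagreed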;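 also: run without ouabain in cells lacking the KCC2 cotransporter; slope of fluorescence scaled to its starting value between 10 and 20 s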
* hit, by the source's call; i = inactive; ? = inconclusive; · = no result given. Shown are actives, neighbours in structure and some others; about 4.2% of the full set was active somewhere.

SMILES | Cl transport mod | KCNQ1 act | SUMO Mot1 rescue | hERG protect | AI-2 QS modul | KCNQ1 block | KCC2 secondary | KCC2 bumet counter | KCC2 sec2 | HEK counter1 | KCC2 ouabain | HEK293 Tl flux2
CCc1cc(Cn2nc(-c3ccccc3)cc2C(=O)NCc2cccc(Br)c2)on1 | · | · | -1 | · | · | · | · | · | · | · | · | ·
CCS(=O)(=O)N1CCC(C(=O)Oc2ccc(C)c(C)c2)CC1 | · | i | 20 | -2 | 11 | i | · | · | · | · | · | ·
N#Cc1nc(-c2cccs2)oc1N1CCN(Cc2ccccc2)CC1 | · | i | 6 | -4 | 20 | i | 0.018 | ? | 0.023* | 0.0071 | 0.014 | 0.01
O=C(N/N=C/c1ccc(Br)s1)c1ccco1 | 7.1* | i | -2 | -6 | 4 | i | 0.011 | 0.011* | 0.035 | 0.016* | 0.024 | 0.013*
Cn1nnc(NCc2cc(Br)ccc2OCc2ccccc2F)n1 | -4.1* | i | -16 | -1 | 11 | i | 0.0053 | 0.0031* | 0.024* | 0.006* | 0.013* | 0.0095
O=C(C1=C(O)/C(=C/c2ccc(O)cc2)CCC1)C(F)(F)F | -1.3 | i | -5 | -8 | 31 | i | · | · | · | · | · | ·
CCC(=O)NC(=S)Nc1ccc(NC(=O)COc2ccc(Cl)c(C)c2)cc1 | 0.66 | i | -14 | -6 | 21 | i | · | · | · | · | · | ·
O=C(CSc1nnc(CNC(=O)c2cccs2)o1)Nc1ccc(F)cc1F | · | i | 1 | -9 | 2 | i | · | · | · | · | · | ·
CCn1c(-c2ccccc2)c(C(=O)CCl)c2ccccc21 | -4.3* | i | 11 | -13 | 24 | i | 0.0055 | 0.0028* | 0.029 | 0.0049* | 0.017* | 0.008*
CC1=C(C(=O)OCc2ccccc2)C(c2ccco2)C2=C(CC(C)(C)CC2=O)N1 (configuration not stated) | -4.3* | i | -3 | -8 | 15 | i | ? | 0.0052 | 0.029 | 0.0062 | 0.05* | ?
CC1=CSC2=NC(=O)/C(=C\c3cccn3-c3ccccc3)C(=N)N12 | 0.68 | i | -18 | -5 | 5 | i | · | · | · | · | · | ·
CS(=O)(=O)N(CCc1ccccc1)CC(=O)N1CCN(Cc2ccccc2)CC1 | -3.2* | i | 12 | -9 | 12 | i | 0.0063 | 0.0053 | 0.033 | 0.0038 | ? | 0.011
O=C1C=C(c2ccccc2)C(=O)N1Nc1ccccc1 | · | i | 215 | -19 | 24 | i | · | · | · | · | · | ·
CN(C)c1cc[n+](CC(=O)Nc2cc(C(F)(F)F)ccc2Cl)cc1 | -0.043 | i | 10 | 3 | -15 | i | · | · | · | · | · | ·
O=C(NC(=S)N1CCN(c2ccccn2)CC1)c1ccccc1 | 17* | i | 7 | -7 | 10 | i | 0.0062 | 0.043* | 0.035 | 0.03* | 0.039* | 0.019*
N#CC(C#N)=C(Nc1ccc(F)cc1)SCc1cccc(Br)c1 | -3.7* | i | -18 | -21 | -4 | 7* | 0.0065 | ? | ? | 0.0096* | 0.015* | 0.011
CCN(CC)c1ccc(NC(=O)COC(=O)COc2ccccc2[N+](=O)[O-])cc1 | -6.8* | i | 1 | -13 | 19 | i | 0.0096 | 0.0058 | 0.035 | 0.0039 | 0.019 | 0.012
CC1(C)CC1C(=O)Nc1ccc([N+](=O)[O-])cc1Br (configuration not stated) | 0.89 | i | 8 | -7 | 13 | i | · | · | · | · | · | ·
O=C(NCC1CCCO1)c1cc(-c2ccc(F)cc2)no1 (configuration not stated) | · | i | 4 | -5 | 23 | i | · | · | · | · | · | ·
CC(C)c1ccc(NC(=O)NN2CCOCC2)cc1 | -0.37 | i | -4 | -11 | 4 | i | · | · | · | · | · | ·
O=C(Cc1cccc2ccccc12)N/N=C/c1ccc(Sc2cccc3cccnc23)o1 | 10* | i | -9 | -9 | 27 | i | 0.0062 | 0.013* | 0.036 | 0.011* | 0.025* | 0.013*
Cc1ccc2nc(N/C(=N/S(=O)(=O)c3cccs3)c3ccccc3Cl)sc2c1 | 6.4* | i | -4 | -6 | 33 | i | 0.0073 | 0.023* | 0.032 | 0.022* | ? | 0.017*
O=C(NC(=S)NNC(=O)c1ccccc1O)c1ccco1 | 3.5* | i | -15 | -23 | 92 | i | 0.011 | 0.013* | 0.035 | ? | ? | 0.011
Cc1cc(/C=N/NC(=O)COc2cccc3cccnc23)c(C)n1-c1ccc(O)cc1 | -0.65 | i | 2 | -3 | 13 | i | · | · | · | · | · | ·
O=C(CCc1ccccc1)N1CCN(S(=O)(=O)c2cccs2)CC1 | · | i | -17 | -12 | 0 | i | · | · | · | · | · | ·
COc1ccc(NC(=O)CSCC(=O)Nc2ccccc2C(=O)N2CCCCC2)cc1 | · | · | 0 | · | · | · | · | · | · | · | · | ·
COc1cccc(N=Nc2c(=O)[nH]n3c(=O)c4c([nH]c23)CCC4)c1 | -1.7 | i | 6 | -14 | 21 | i | · | · | · | · | · | ·
Cc1ccc(S(=O)(=O)N2CCCCC2)cc1NC(=S)NC(=O)c1ccco1 | 22* | i | -1 | -15 | 17 | i | 0.0077 | 0.016* | 0.028 | 0.013* | ? | ?
Cc1c(Cl)cccc1NC(=O)c1ccccc1-c1ccccc1C(=O)O | · | i | 14 | -9 | -12 | i | · | · | · | · | · | ·
